Molecules are shown by their SMILES. Converted amounts (≈) assume the structure as drawn. The source made the active and inactive calls. The rule behind the calls is not given here. Bounds are passed on as bounds.

The target of data set [1] is T1, Prostaglandin G/H synthase 2 (Homo sapiens, UniProt P35354).
T1 sequence (P35354 whole entry): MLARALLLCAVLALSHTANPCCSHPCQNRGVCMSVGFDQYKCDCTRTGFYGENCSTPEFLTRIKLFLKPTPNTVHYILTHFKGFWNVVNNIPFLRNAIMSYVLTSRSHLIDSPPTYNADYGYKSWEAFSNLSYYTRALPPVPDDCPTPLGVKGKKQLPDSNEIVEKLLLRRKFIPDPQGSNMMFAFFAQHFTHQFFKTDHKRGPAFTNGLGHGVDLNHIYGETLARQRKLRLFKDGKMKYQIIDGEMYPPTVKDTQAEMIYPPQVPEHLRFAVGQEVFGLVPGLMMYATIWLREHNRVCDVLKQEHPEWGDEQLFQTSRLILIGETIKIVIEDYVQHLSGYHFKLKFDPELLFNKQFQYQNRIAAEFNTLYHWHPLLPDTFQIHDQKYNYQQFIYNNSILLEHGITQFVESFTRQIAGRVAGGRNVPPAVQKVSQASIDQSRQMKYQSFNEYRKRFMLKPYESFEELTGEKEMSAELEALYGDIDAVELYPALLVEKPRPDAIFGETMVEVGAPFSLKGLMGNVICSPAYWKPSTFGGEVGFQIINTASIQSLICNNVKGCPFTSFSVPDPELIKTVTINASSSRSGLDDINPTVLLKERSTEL
More on the design: species or system Blood.

Data set [2] addresses Prostaglandin G/H synthase 1 (Homo sapiens, UniProt P23219). Kind of data set: Inhibition of COX-1 in human whole blood assessed as thromboxane B2 production by RIA.
Data set [3] concerns Mus musculus. As to the kind of experiment: Analgesic activity in po dosed Swiss albino mouse assessed as reduction of acetic acid-induced writhing measured every 10 mins after 5 mins of administration. The class given is functional, organism-based. The essentials:
(§1)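 Male Swiss albino mice (23–25 g), compound given orally in CMC vehicle; writhing induced by 0.6% acetic acid (10 mL/kg) ip. Stretching movements counted for 10 min, starting 5 min after administration; percent reduction versus CMC-treated animals.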

For data set [4], the system named is J774. As to the kind of experiment: Selectivity index, ratio of IC50 for COX-1 to IC50 for COX-2 in mouse J774 cells. Type of data set: cell-based. The gist of the method:
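J774 macrophages stimulated 24 h with E. coli LPS (10 µg/mL) to induce COX-2, with or without compound (0.01–10 µM); supernatant PGE2 by RIA. Triplicate wells, three experiments, percent inhibition versus control, IC50 by sigmoidal fit; selectivity as COX-1/COX-2 IC50 ratio.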

For data set [5], the target named is T2, Prostaglandin G/H synthase 1 (Mus musculus, UniProt P22437).
T2 sequence (P22437 whole entry): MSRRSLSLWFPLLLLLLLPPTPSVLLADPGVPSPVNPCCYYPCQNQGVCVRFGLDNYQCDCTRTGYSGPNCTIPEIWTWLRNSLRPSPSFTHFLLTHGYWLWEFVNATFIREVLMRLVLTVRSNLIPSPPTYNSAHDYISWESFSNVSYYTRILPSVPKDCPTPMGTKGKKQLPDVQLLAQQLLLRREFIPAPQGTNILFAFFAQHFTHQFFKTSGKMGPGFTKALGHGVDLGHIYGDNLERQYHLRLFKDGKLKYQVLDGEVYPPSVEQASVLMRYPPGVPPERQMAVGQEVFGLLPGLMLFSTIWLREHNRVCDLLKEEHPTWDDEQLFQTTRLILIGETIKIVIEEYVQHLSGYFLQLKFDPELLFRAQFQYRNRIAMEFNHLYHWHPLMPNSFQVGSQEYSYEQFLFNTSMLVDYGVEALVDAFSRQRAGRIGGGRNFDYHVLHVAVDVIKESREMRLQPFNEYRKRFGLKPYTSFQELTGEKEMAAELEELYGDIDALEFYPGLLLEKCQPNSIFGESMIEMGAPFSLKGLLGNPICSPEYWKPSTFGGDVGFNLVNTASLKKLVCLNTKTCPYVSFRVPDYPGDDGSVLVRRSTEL
As to the kind of experiment: Inhibition of COX-1 in mouse J774 cells using arachidonic acid as substrate assessed as inhibition of prostaglandin E2 production preincubated for 15 mins followed by substrate addition measured after 30 mins by RIA. Type of data set: cell-based. The gist of the method: (§2)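 J774 murine macrophages pretreated 15 min with compound (10 µM; lower concentrations 0.01–1 µM where needed), then incubated 30 min at 37 °C with 15 µM arachidonic acid; supernatant PGE2 measured by RIA. Triplicate wells, mean of three experiments of percent inhibition versus control; IC50 by sigmoidal fit.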

Data set [6] has as its target T3, Prostaglandin G/H synthase 2 (Mus musculus) (UniProt Q05769).
T3 sequence (whole entry): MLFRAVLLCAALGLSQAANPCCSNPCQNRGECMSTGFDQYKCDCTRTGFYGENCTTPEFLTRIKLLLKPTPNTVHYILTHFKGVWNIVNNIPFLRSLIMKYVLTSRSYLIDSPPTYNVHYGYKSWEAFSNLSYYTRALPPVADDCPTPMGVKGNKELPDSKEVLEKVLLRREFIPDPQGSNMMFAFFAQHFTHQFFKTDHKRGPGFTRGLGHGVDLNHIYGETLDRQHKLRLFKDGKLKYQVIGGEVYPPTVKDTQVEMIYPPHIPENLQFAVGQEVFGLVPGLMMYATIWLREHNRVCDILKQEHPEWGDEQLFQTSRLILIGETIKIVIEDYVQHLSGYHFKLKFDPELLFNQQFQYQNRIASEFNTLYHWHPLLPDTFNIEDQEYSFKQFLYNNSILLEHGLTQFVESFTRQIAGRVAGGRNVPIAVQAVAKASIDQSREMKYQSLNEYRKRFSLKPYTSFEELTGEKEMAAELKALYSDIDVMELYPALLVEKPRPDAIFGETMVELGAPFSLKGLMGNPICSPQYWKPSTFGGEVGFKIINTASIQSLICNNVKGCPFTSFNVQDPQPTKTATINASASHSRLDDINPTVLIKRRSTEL
Kind of data set: Inhibition of LPS-induced COX-2 in mouse J774 cells using arachidonic acid as substrate assessed as inhibition of prostaglandin E2 production at 10 uM preincubated for 15 mins followed by substrate addition measured after 30 mins by RIA. Type of data set: cell-based.

In data set [7] the target is T4, Prostaglandin G/H synthase 1 (Mus musculus) (UniProt P22437).
T4 sequence (whole entry): T2 sequence (P22437 whole entry)
Kind of data set: Inhibition of COX-1 in mouse J774 cells using arachidonic acid as substrate assessed as inhibition of prostaglandin E2 production at 10 uM preincubated for 15 mins followed by substrate addition measured after 30 mins by RIA. The class given is cell-based. The gist of the method: as §2

Data set [8] concerns Mus musculus. Kind of data set: Analgesic activity in Swiss albino mouse assessed as reduction of acetic acid-induced writhing at 10 mg/kg, po measured every 10 mins after 5 mins of administration relative to control. The class given is functional. More on the design: scale not given: the % may be the effect or the level left. The essentials:
as §1

For data set [9], the system named is Mus musculus. Kind of data set: Analgesic activity in Swiss albino mouse assessed as reduction of acetic acid-induced writhing at 20 mg/kg, po measured every 10 mins after 5 mins of administration relative to control. Type of data set: functional. More on the design: scale not given: the % may be the effect or the level left. The gist of the method: as §1
The test system of data set [10] is Thoracic aorta. Kind of data set: Ex vivo vasorelaxant activity in Wistar rat endothelium thoracic aortic ring assessed as reduction of KCl-induced contraction at 0.001 uM to 10 uM relative to control. Type of data set: functional. The essentials: (§3)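 Endothelium-denuded thoracic aortic rings from male Wistar rats (250–350 g) in oxygenated Tyrode-type buffer at 37 °C, isometric tension recording. Rings precontracted with 30 mM KCl, then 3-fold increasing compound concentrations (1 nM–10 µM) added, also with 1 µM ODQ preincubated. Emax as % of KCl tone; pIC50; mean ± SE of 6–10 experiments.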

Data set [11] concerns Thoracic aorta. As to the kind of experiment: Ex vivo vasorelaxant activity in Wistar rat endothelium thoracic aortic ring assessed as reduction of KCl-induced contraction in presence of guanylate cyclase inhibitor ODQ. Type of data set: functional. The gist of the method:
as §3

The test system of data set [12] is Thoracic aorta. Kind of data set: Ex vivo vasorelaxant activity in Wistar rat endothelium thoracic aortic ring assessed as reduction of KCl-induced contraction. Type of data set: functional, tissue-based. The essentials: as §3
For data set [13], the system named is Mus musculus. Kind of data set: Analgesic activity in Swiss albino mouse assessed as reduction of acetic acid-induced writhing at 40 mg/kg, po measured every 10 mins after 5 mins of administration relative to control. Type of data set: functional. More on the design: scale not given: the % may be the effect or the level left. The essentials:
as §1

Data set [14] has as its target T5, Prostaglandin G/H synthase 2 (Mus musculus, UniProt Q05769).
T5 sequence (Q05769 whole entry): T3 sequence (whole entry)
Kind of data set: Inhibition of LPS-induced COX-2 in mouse J774 cells using arachidonic acid as substrate assessed as inhibition of prostaglandin E2 production preincubated for 15 mins followed by substrate addition measured after 30 mins by RIA. Type of data set: cell-based.

Data set [15] in a line: Metabolic stability in Sprague-Dawley rat plasma assessed as compound remaining after 120 mins by LC-MS/MS analysis. The class given is ADME, cell-free. The settings on record: read-out: Stability. The gist of the method: (§4)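 Compound (12 µL of 1 mM DMSO solution into 588 µL medium) incubated in PBS pH 7.4, pepsin-free SGF pH 1.5, or EDTA rat plasma. Aliquots taken at 0, 30, 60, 120 min and quenched with ice-cold acetonitrile containing internal standard; parent remaining as percent.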

Data set [16] is described as follows: Metabolic stability in Sprague-Dawley rat plasma assessed as compound remaining after 60 mins by LC-MS/MS analysis. Type of data set: ADME, cell-free. The settings on record: read-out: Stability. The gist of the method:
as §4

A short description of data set [17]: Metabolic stability in Sprague-Dawley rat plasma assessed as compound remaining after 30 mins by LC-MS/MS analysis. The class given is ADME, cell-free. As to conditions: read-out: Stability. The gist of the method: as §4
The nature of data set [18]: Stability of the compound in simulated gastric fluid assessed as compound remaining at pH 1.5 after 120 mins by LC-MS/MS analysis. Type of data set: physicochemical. The settings on record: read-out: Stability. The gist of the method:
(§5)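 1 mM DMSO stock added to 0.01 M PBS (pH 7.4) or 0.05 M simulated gastric fluid without pepsin (pH 1.5 with HCl); incubated in hybridisation oven; aliquots at 0, 30, 60, 120 min quenched with ice-cold acetonitrile containing internal standard; parent remaining (%) measured.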

Data set [19] in a line: Stability of the compound in simulated gastric fluid assessed as compound remaining at pH 1.5 after 60 mins by LC-MS/MS analysis. Type of data set: physicochemical. The settings on record: read-out: Stability. The gist of the method:
as §5

Data set [20] in a line: Solubility of the compound in phosphate buffer saline at pH 7.4 after 90 mins by HPLC analysis. The class given is physicochemical. The essentials:
(§6)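 DMSO stock (20 mM) diluted 2 µL into 198 µL PBS 0.01 M pH 7.4 or pepsin-free SGF 0.05 M pH 1.5, duplicate wells, shaken 90 min at 300 rpm. Filtrates analysed by HPLC with photodiode-array detection against seven-point standards (1–200 µM).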

The nature of data set [21]: Solubility of the compound in simulated gastric fluid at pH 1.5 after 90 mins by HPLC analysis. The class given is ADME. The essentials: as §6
Data set [22] is described as follows: Stability of the compound in phosphate buffer saline assessed as compound remaining at pH 7.4 after 30 mins by LC-MS/MS analysis. The class given is physicochemical. As to conditions: read-out: Stability. The gist of the method:
as §5

A short description of data set [23]: Stability of the compound in phosphate buffer saline assessed as compound remaining at pH 7.4 after 120 mins by LC-MS/MS analysis. The class given is physicochemical. The settings on record: read-out: Stability. The essentials:
as §4

Data set [24] can be described thus: Stability of the compound in simulated gastric fluid assessed as compound remaining at pH 1.5 after 30 mins by LC-MS/MS analysis. Type of data set: physicochemical. The settings on record: read-out: Stability. The essentials: as §5
A short description of data set [25]: Stability of the compound in phosphate buffer saline assessed as compound remaining at pH 7.4 after 60 mins by LC-MS/MS analysis. Type of data set: physicochemical. The settings on record: read-out: Stability. The gist of the method:
as §5

Prostaglandin G/H synthase 1 (Homo sapiens, UniProt P23219), sequence (P23219 whole entry): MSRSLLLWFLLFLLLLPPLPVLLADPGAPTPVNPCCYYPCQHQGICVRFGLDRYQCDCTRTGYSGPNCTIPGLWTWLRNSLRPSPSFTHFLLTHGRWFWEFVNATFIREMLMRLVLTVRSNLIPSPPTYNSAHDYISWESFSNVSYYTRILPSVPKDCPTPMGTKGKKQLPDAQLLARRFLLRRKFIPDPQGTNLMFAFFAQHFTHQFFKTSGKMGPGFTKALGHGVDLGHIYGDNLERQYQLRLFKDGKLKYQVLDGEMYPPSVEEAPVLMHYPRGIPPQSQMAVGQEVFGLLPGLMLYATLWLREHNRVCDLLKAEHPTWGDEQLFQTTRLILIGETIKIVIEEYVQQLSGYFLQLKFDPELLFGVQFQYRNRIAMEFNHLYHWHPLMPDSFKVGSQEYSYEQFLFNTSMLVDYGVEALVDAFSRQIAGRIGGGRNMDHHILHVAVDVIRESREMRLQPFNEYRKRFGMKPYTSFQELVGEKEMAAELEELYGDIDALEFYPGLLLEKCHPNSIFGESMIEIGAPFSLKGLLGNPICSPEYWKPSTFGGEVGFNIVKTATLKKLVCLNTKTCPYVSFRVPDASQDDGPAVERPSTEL

For `Cc1c(CC(=O)NCCO)cc(-c2ccc(S(C)(=O)=O)cc2)n1-c1ccc(F)cc1`, the figures for the IC50 in [1], in data set [2] and in [5] were 1400 nM, 1900 nM and above 10000 nM, respectively. The Activity result in data set [3] is “Dose-dependent effect”; in [8] it was 37%; in data set [9], 61%. For the same compound, the Ratio IC50 in data set [4] was above 33. Moreover, the inhibition in data set [6] was found to be 100%; in data set [7], 0%.

For the compound `Cc1c(CC(=O)NCCCO[N+](=O)[O-])cc(-c2ccc(S(C)(=O)=O)cc2)n1-c1cccc(F)c1`, the Activity result in data set [3] was “Dose-dependent effect”; in [13], 30%; in [8] it was 0%; in data set [9] it was 8.6%. In addition, the Emax in [10] worked out at 69%. Further, the outcome in data set [11] was inactive. Also, the IC50 in data set [12] was 1660 nM; in data set [14], 250 nM; in [5], above 10000 nM. The Ratio IC50 in data set [4] was above 40. In addition, the values for the inhibition in data set [6] and in [7] were 100% and 0%, respectively.

Take `Cc1c(C(N)C(=O)OCCO[N+](=O)[O-])cc(-c2ccc(S(C)(=O)=O)cc2)n1-c1ccc(F)cc1` (configuration not stated): the remaining at 2 h in data set [15] is 0%; in [18], 100%; in data set [23], 75%. Also, the figures for the remaining at 1 h in data set [16], in [19] and in data set [25] were 0%, 100% and 75%, respectively. In addition, the remaining at 0.5 h was 0% in data set [17], 75% in data set [22] and 100% in data set [24]. Moreover, the solubility at 1.5 h is 80 µM (≈ 39.3 µg/mL) in data set [20] and above 200 µM in data set [21].

The record behind these values is ChEMBL document CHEMBL3102735, “Enhancing the pharmacodynamic profile of a class of selective COX-2 inhibiting nitric oxide donors” (Bioorg Med Chem, 2014).
